Screening results: PubChem BioAssay, Johns Hopkins Ion Channel Center
Kir21 inh: inhibitors of mouse Kir2.1 inward-rectifier potassium channel; Inward rectifier potassium channel 2 (Mus musculus), P35561; actives 0.85% (n = 310,000); B-score at 10 µM; HEK293-Kir2.1, FluxOR thallium flux fluorescence; stronger effect = lower value;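 active = fluorescence ratio B-score at or below minus 3 SD of library scores, with starting-brightness B-score within 2 SD, cut at about -4.2 in these data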;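 also: channel flux triggered by added potassium and thallium sulfate stimulus; B-score of peak minus minimum fluorescence over baseline after thallium stimulus; more negative B-score means stronger Kir2.1 block with less thallium influx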
TRPC6 activator: mouse TRPC6 channel activators, primary screen, cell-based, HEK293, membrane potential dye; Short transient receptor potential channel 6 (Mus musculus), Q61143; HEK293-TRPC6 membrane potential dye fluorescence; stronger effect = higher value; B-score at 10 µM; actives 0.13% (n = 310,000);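 active = B-score of the integrated fluorescence ratio above library mean plus 3 SD, and starting fluorescence ratio within library mean plus 5 SD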;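 also: higher score means more depolarization so channel activation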
TRPC4 block: inhibitors of mouse TRPC4 channel, primary screen, Fluo4 calcium, HEK293 TRPC4beta/mu-opioid cells; DAMGO-evoked Fluo4 calcium flux; stronger effect = lower value; B-score at 10 µM; actives 0.39% (n = 300,000); AID 2247, 2010;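 active = B-score over 3 SD under the library average, no early fluorescence shift, positive overall ratio signal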
Target sequence (Q9QUQ5 whole entry, looked up): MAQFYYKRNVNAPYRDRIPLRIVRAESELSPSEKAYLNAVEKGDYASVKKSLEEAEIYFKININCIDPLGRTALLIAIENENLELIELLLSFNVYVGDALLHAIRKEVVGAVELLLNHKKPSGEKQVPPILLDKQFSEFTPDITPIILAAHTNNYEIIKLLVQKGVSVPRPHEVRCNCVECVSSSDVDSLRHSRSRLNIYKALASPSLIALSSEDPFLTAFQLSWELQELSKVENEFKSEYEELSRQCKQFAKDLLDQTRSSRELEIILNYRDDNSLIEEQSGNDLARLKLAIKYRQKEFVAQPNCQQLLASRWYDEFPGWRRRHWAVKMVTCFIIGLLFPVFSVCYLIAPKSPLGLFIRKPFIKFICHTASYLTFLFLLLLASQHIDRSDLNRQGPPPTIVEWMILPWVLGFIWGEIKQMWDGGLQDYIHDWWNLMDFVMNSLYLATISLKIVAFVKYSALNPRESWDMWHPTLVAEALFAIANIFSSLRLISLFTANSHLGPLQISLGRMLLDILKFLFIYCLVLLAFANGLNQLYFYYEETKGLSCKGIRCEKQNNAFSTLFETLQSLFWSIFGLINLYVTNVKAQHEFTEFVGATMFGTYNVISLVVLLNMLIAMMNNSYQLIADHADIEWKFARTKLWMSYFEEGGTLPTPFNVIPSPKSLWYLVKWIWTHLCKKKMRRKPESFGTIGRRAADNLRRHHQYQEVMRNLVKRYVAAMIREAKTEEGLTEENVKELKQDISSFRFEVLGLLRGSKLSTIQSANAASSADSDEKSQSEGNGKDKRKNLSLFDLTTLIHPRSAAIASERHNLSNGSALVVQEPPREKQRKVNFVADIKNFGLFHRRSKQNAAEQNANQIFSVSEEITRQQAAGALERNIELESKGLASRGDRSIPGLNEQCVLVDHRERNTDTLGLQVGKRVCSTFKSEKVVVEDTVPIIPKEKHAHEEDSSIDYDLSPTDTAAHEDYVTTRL
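Assay system: TRPC4beta/mu-opioid receptor HEK293 cell line; compound dosing: single concentration per test compound; detection: Fluo4 Ca2+ flux fluorescence; evaluation: per-well B score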
TRPC6 inh: mouse TRPC6 channel inhibitors, primary screen, cell-based, HEK293, membrane potential dye | actives 1.1% (n = 310,000) | Short transient receptor potential channel 6 (Mus musculus), Q61143 | AID 2553, 2010 | B-score at 10 µM | ACh-evoked depolarization; stronger effect = lower value;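 active = B-score under library mean minus 3 SD, initial fluorescence not abnormally high, positive integrated signal ratio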;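 also: B-score derived from integrated fluorescence ratio over the kinetic read; more negative B-score means stronger inhibition of depolarization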
TRPC4 act: activators of mouse TRPC4 channel, primary screen, Fluo4 calcium, HEK293 TRPC4beta/mu-opioid cells; Fluo4 calcium fluorescence; stronger effect = higher value; B-score at 10 µM; actives 0.49% (n = 310,000); AID 2237, 2010;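 active = B-score above 5 SD of library B-scores, and initial fluorescence ratio not above library mean plus 5 SD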;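 also: positive B-score marks a calcium rise read as TRPC4 activation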
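Test system: HEK293 cells stably co-expressing mouse TRPC4beta and mu-opioid receptor | Schedule: Fluo4 dye loading 45 min at room temperature, 110 s recording | Measured by: Kinetic Fluo4 calcium fluorescence, 5 s baseline at 1 Hz | Evaluation: B score of integrated ratio | Controls: Buffer (low) and maximal DAMGO (high)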
TRPC4 potent: positive allosteric modulators of TRPC4, primary screen, cell-based, mouse TRPC4beta, HEK293 mu-opioid, Fluo-4 calcium. B-score at 10 µM. AID 2227, 2009. actives 0.42% (n = 310,000). DAMGO EC20, Fluo-4 Ca2+ flux; stronger effect = higher value. Short transient receptor potential channel 4 (Mus musculus), Q9QUQ5;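 active = B-score of calcium response area above 5 SD of library B-scores, with initial fluorescence ratio within 5 SD of library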;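 also: B-score of integrated fluorescence ratio over time as area under calcium response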
TRPC4 spec 2: second check of whether TRPC6 inhibitors also affect mouse TRPC4; HEK293 TRPC4/MOR, membrane potential dye fluorescence; channel activated by saturating DAMGO dose; shares compounds with TRPC6 inh; actives 42% (n = 920); inhibition, % at 10 µM;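 active = compounds whose fluorescence signal differed from control wells by over 3 SD, either direction, in both duplicate plates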
TRPC4 spec: mouse TRPC4 modulation by TRPC6 hits, confirmation, selectivity assay for TRPC6 inhibitor project, cell-based, HEK293 TRPC4/mu-opioid, membrane potential dye; shares compounds with TRPC6 inh; membrane potential fluorescence; activity change, negative = inhibition, % at 10 µM; actives 61% (n = 920);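 active = rise or fall in signal beyond 3 SD of buffer-only wells in both replicate plates, either sign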;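 also: integrated kinetic ratio of fluorescence range over baseline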
HEK293 MPD ctr 2-1: nonspecific membrane potential effects, parental HEK293, confirmation, counter-screen for TRPC6 inhibitor project, cell-based, second counter screen; actives 31% (n = 920); parental HEK293 membrane potential dye fluorescence; maximal acetylcholine challenge after compound addition; shares compounds with TRPC6 inh; signal change vs control, % at 10 µM;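 active = membrane potential signal moving either way by over 3 SD of the maximum-effect control, in both duplicate plates, meaning non-specific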
HEK293 MPD ctr-1: membrane potential modulation in parental HEK293, confirmation, counter-screen for TRPC6 inhibitor project, cell-based | shares compounds with TRPC6 inh | parental HEK293 membrane potential dye fluorescence | membrane potential signal change, % at 10 µM | actives 60% (n = 920) | AID 2780, 2010;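 active = membrane potential signal shifting up or down by more than 3 SD of buffer-only wells, on both duplicate plates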
HEK293 MPD ctr-2: parental HEK293 membrane potential modulation, confirmation, counter-screen for TRPC6 modulator project, cell-based; shares compounds with TRPC6 inh; membrane potential dye fluorescence; membrane potential signal change, % at 10 µM; actives 51% (n = 2,400); AID 488924, 2010;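 active = membrane potential signal moves up or down beyond 5 SD from buffer-only wells, on both duplicate plates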
HEK293 MPD ctr 2-2: parental HEK293 nonspecific activity of TRPC6 modulators, second screen. shares compounds with TRPC6 inh. membrane potential dye fluorescence; after compound, maximal acetylcholine stimulation. inhibition, % at 10 µM. actives 14% (n = 2,400). AID 488926;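 active = membrane potential signal drops by more than 5 SD from the mean control signal, in both duplicate plates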;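 also: plate controls were acetylcholine ECmax control wells for no effect and buffer only wells for full effect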
TRPC4/MOR mod: TRPC4 modulation by TRPC6 hit compounds, confirmation, selectivity assay for TRPC6 modulator project, cell-based, HEK293 TRPC4/mu-opioid, membrane potential dye, mouse; shares compounds with TRPC6 inh; membrane potential fluorescence; percent change from control (negative = decrease, positive = increase), % at 10 µM; actives 69% (n = 2,400); AID 488927, 2010;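 active = membrane potential signal moved up or down beyond 5 SD of buffer control wells, in both duplicate plates, actives on both sides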;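 also: plate controls were assay buffer wells for no effect and DAMGO maximal-effect wells for full effect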
TRPC4/MOR inh 2: second selectivity test of TRPC6 modulators against mouse TRPC4. shares compounds with TRPC6 inh. HEK293 TRPC4/mu-opioid, membrane potential dye fluorescence; stimulated with maximal-effect DAMGO. inhibition, % at 10 µM. actives 55% (n = 2,400). AID 488928;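 active = drop in membrane potential signal beyond 5 SD of the control wells in both duplicate plates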;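 also: TRPC4 counter screen for TRPC6 hits run under conditions tuned for TRPC6 not TRPC4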
TRPC6 inh conf: mouse TRPC6 channel inhibitors, confirmation, HEK293 cells, membrane potential dye, duplicate; shares compounds with TRPC6 inh; ACh-evoked depolarization; inhibition, % at 10 µM; actives 43% (n = 3,300); AID 488960, 2010;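 active = fluorescence ratio falls more than 5 SD below the full-stimulation control mean, in both duplicate runs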;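 also: integrated fluorescence ratio of peak minus minimum over baseline after agonist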
TRPC6 act conf: mouse TRPC6 channel activators, confirmation, HEK293 cells, membrane potential dye, duplicate; shares compounds with TRPC6 inh; HEK293-TRPC6 membrane potential dye fluorescence, FDSS; activation, % at 10 µM; actives 11% (n = 2,800); AID 488961, 2010;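 active = ratio signal rise beyond 5 SD above unstimulated control wells' mean, seen in both duplicate runs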;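 also: plate controls were buffer EC0 wells for no effect and acetylcholine ECmax response for full effect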
* = called active by the depositor; i = inactive; . = no result shown. Sampled rows, rich in hits. Any-hit rate of the full collection: about 3%.

SMILES	Kir21 inh	TRPC6 activator	TRPC4 block	TRPC6 inh	TRPC4 act	TRPC4 potent	HEK293 MPD ctr-2	HEK293 MPD ctr 2-2	TRPC4/MOR mod	TRPC4/MOR inh 2	TRPC6 inh conf	TRPC6 act conf	others
COc1ccc(-c2n[nH]c(C)c2-c2cc(OC)ccc2O)cc1	0.78	i	i	-6*	i	i	i	i	i	i	i	i
Nc1c2c(nc3ccc(Br)cc13)N(Cc1ccccc1)CC2	-0.64	i	i	i	i	i	.	.	.	.	.	.
N=c1c(C(=O)NC2CCCC2)cc2c(=O)n3ccccc3nc2n1CCN1CCOCC1	1.2	i	i	i	i	i	.	.	.	.	.	.
CN1CCN(C(=O)C2CCN(c3ncc(C(F)(F)F)cc3Cl)CC2)CC1	1.8	i	i	-5.2*	i	i	i	i	i	i	i	i
COc1ccccc1Nc1nc(N)nc(CSC(=S)N2CCC(C)CC2)n1	0.13	i	i	-5.5*	i	i	i	i	i	i	78%*	.
O=C(C1=C(c2ccccc2)C(=O)c2ccccc2C1=O)c1ccccc1	-0.47	i	i	i	i	i	.	.	.	.	.	.
O=C(CN1CCN(C(c2ccccc2)c2ccccc2)CC1)NCc1ccccc1	0.07	i	i	-5.5*	i	i	i	i	i	i	i	i
COc1ccc(C)cc1Nc1n[n+](-c2ccccc2)c(-c2ccc(N(C)C)cc2)s1	-1.1	i	i	i	i	i	.	.	.	.	.	.
Cc1cccc(NCc2nc(SCC(=O)Nc3ccccc3)n[nH]2)c1	-0.82	i	i	i	i	i	.	.	.	.	.	.
Cc1ccc(NC(=O)CSCC(=O)Nc2ccc(N3CCOCC3)c(Cl)c2)cc1	0.65	i	i	-5.7*	i	i	i	i	i	i	i	i
Cc1nnc2sc(-c3cccc(NC(=O)c4cccnc4)c3)nn12	0	i	i	-6.5*	i	i	-148%*	i	-28%*	i	i	i
CCOC(=O)C1CCN(C(c2cc3ccc(C)c(C)c3[nH]c2=O)c2nnnn2C2CCCCC2)CC1 (stereo not drawn)	-0.01	i	i	-8.8*	i	i	.	.	.	.	i	.	TRPC4 spec 2=i;TRPC4 spec=i;HEK293 MPD ctr 2-1=i;HEK293 MPD ctr-1=i
Cc1cc(NC(=O)CCC(=O)N(C2CC2)C2(C(=O)NC3CCCC3)CCC(C)CC2)no1 (stereo not drawn)	0.16	i	i	-5.1*	i	i	i	i	18%*	i	i	.
COc1ccccc1NC(=O)C1CCCN(S(=O)(=O)c2ccc3c(c2)CC(C)N3C(C)=O)C1 (stereo not drawn)	1.4	i	i	i	i	i	.	.	.	.	.	.
COc1cccc(C(=O)NNC(=O)c2ccc3ccccc3c2O)c1	-1.1	i	i	i	i	i	.	.	.	.	.	.
COc1ccc(Nc2c(-c3ccc(C)cc3)nc3cnccn23)cc1	-1.2	i	i	i	i	i	.	.	.	.	.	.
O=C(CNC(=O)c1cc(S(=O)(=O)N2CCCCC2)ccc1N1CCOCC1)Nc1ccc(F)c(F)c1	-0.2	i	i	i	i	i	.	.	.	.	.	.
CCOC(=O)N1CCN(C(=O)Nc2cccc3ccccc23)CC1	0.38	i	i	i	i	i	.	.	.	.	.	.
Cc1ccc(-c2nc(NCCN3CCOCC3)c3ccccc3n2)cc1	0.01	i	i	-6.2*	i	i	-210%*	i	-38%*	74%*	62%*	i
Cc1cc(C)c(S(=O)(=O)N2CCCC(C(=O)NC3CCCC3)C2)c(C)c1 (stereo not drawn)	-0.31	i	i	i	i	i	.	.	.	.	.	.
